Results reported in ChEMBL document CHEMBL1121700, “Antiinflammatory 5,6-dihydro-11-oxodibenz[b,e]azepine-3-acetic acids” (1981).

Experiments:
Format in all cases: functional
[1] = test system: Rattus norvegicus; assay: Antiinflammatory activity relative to phenyl butazone as 1 in rat carrageenan paw edema assay
Summary of the method: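 Female rats, 80–90 g, six per dose group, at least four dose levels. Test agent given orally 1 h before carrageenan injection into one hind paw, in vehicle of 0.9% NaCl, 0.5% Na carboxymethylcellulose, 0.4% polysorbate 80, 0.9% benzyl alcohol, 97.3% water. Rats killed 4 h after dosing and both hind paws weighed. Potency relative to phenylbutazone from dose-response of % weight increase of treated over untreated paw, by analysis of variance.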

[2] = species on record: Mus musculus; assay: Analgesic activity relative to aspirin as 1 in 8 mice phenylquinone writhing assay
Summary of the method: (§1)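 Male mice, 18–20 g, dosed orally with test agent in aqueous vehicle (0.9% NaCl, 0.5% Na carboxymethylcellulose, 0.4% polysorbate 80, 0.9% benzyl alcohol, 97.3% water) 20 min before intraperitoneal phenylquinone. Writhing observed over the following 10 min. Potency relative to aspirin taken from dose-response plots by analysis of variance.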

[3] = species on record: Mus musculus; assay: Analgesic activity relative to aspirin as 1 in 24 mice phenylquinone writhing assay; summary of the method: as §1
[4] = species on record: Mus musculus; assay: Analgesic activity relative to aspirin as 1 in 32 mice phenylquinone writhing assay; summary of the method: as §1
[5] = species on record: Mus musculus; assay: Analgesic activity relative to aspirin as 1 in 16 mice phenylquinone writhing assay; summary of the method: as §1

Row | SMILES | Relative activity [1] | Relative activity [2] | Relative activity [3] | Relative activity [4] | Relative activity [5]
1 | O=C(O)Cc1ccc2c(c1)NCc1ccccc1C2=O | 29 | <0.7 | – | – | –
2 | CC(C(=O)O)c1ccc2c(c1)N(C)Cc1ccccc1C2=O (centres undefined) | 11 | – | 1 | – | –
3 | CN1Cc2ccccc2C(=O)c2ccc(CC(=O)O)cc21 | 7 | – | – | <0.2 | –
4 | COc1ccc2c(c1)CNc1cc(CC(=O)O)ccc1C2=O | <0.1 | <0.2 | – | – | –
5 | CC(=O)N1Cc2ccccc2C(=O)c2ccc(CC(=O)O)cc21 | <0.3 | <0.2 | – | – | –
6 | COc1ccc2c(c1)CN(C)c1cc(CC(=O)O)ccc1C2=O | 6.7 | – | – | – | <0.5
7 | CCN1Cc2ccccc2C(=O)c2ccc(CC(=O)O)cc21 | 2.3 | – | – | – | <0.2
